Measurements as given in ChEMBL document CHEMBL1154044, “5-Nitro-2-furyl derivative actives against Trypanosoma cruzi: preliminary in vivo studies” (Eur J Med Chem, 2009).
The source made the active and inactive calls. The rule behind the calls is not given here.

Tests used:
Mus musculus [1] = experiment: Toxicity in CD1 mouse assessed as glutamic-pyruvate transaminase level at 300 mg/kg, ip after 3 days; type: organism-based; set-up: dose 300 mg/kg, route intraperitoneal; conditions: in vivo, 72 h
Summary of the method: (§1)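 Healthy female CD1 mice (5–7 per group) received a single oral dose of 450 mg/kg or an i.p. dose of 300 mg/kg, with vehicle controls. On day 3 they were sacrificed under ether anaesthesia. Blood was drawn from the subclavian artery and kept at 0 °C in EDTA or heparin. Leukocytes, haemoglobin, haematocrit, GPT and GOT were measured within 24 h and compared with normal ranges.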

Mus musculus [2] = experiment: Toxicity in CD1 mouse heart at 450 mg/kg, po after 3 days by histological study; type: organism-based; set-up: dose 450 mg/kg, route oral; conditions: in vivo, 72 h
Summary of the method: (§2)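 Healthy female CD1 mice (20–22 g), 5–7 per group, given a single oral (intragastric) or i.p. dose in saline:Tween 80 (4:1) vehicle. Sacrificed on day 3 after ether anaesthesia. Organs fixed in 10% aqueous formalin for histology. Scored against untreated animals from no change to +++ (many changes).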

Trypanosoma cruzi [3] = experiment: Antitrypanosomal activity against Trypanosoma cruzi infected in po dosed CD1 mouse assessed as prevention of amastigote nest in heart administered daily for 14 days measured on day 45; type: functional, organism-based
Summary of the method: (§3)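 T. cruzi, a Uruguayan patient isolate, was inoculated intradermally into 2-month-old female CD1 mice (20–22 g). Dosing began on day 15 after parasitaemia was observed. Drugs were suspended in saline:Tween 80 (4:1) and given by intragastric syringe once daily for 14 days, with untreated controls. On day 45 after treatment start, heart and muscle sections were scored by two independent observers for amastigotes and inflammatory infiltrates. Groups had 5–7 mice.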

Mus musculus [4] = experiment: Toxicity in CD1 mouse assessed as leukocyte level at 300 mg/kg, ip after 3 days; type: organism-based; set-up: dose 300 mg/kg, route intraperitoneal; conditions: in vivo, 72 h; summary of the method: as §1
Mus musculus [5] = experiment: Toxicity in CD1 mouse assessed as haemoglobin level at 300 mg/kg, ip after 3 days; type: organism-based; set-up: dose 300 mg/kg, route intraperitoneal; conditions: in vivo, 72 h; summary of the method: as §1
Mus musculus [6] = experiment: Toxicity in CD1 mouse assessed as glutamic-oxalacetate transaminase level at 450 mg/kg, po after 3 days; type: organism-based; set-up: dose 450 mg/kg, route oral; conditions: in vivo, 72 h; summary of the method: as §1
Mus musculus [7] = experiment: Toxicity in CD1 mouse heart at 300 mg/kg, ip after 3 days by histological study; type: organism-based; set-up: dose 300 mg/kg, route intraperitoneal; conditions: in vivo, 72 h; summary of the method: as §2
Mus musculus [8] = experiment: Toxicity in CD1 mouse assessed as survival at 300 mg/kg, ip after 3 days; type: organism-based; set-up: dose 300 mg/kg, route intraperitoneal; conditions: in vivo, 72 h
Summary of the method: (§4)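 Healthy 2-month-old female CD1 mice (20–22 g), groups of 5–7, given one oral dose by intragastric syringe or one i.p. injection. Compound suspended in saline:Tween 80 (4:1) with sonication just before dosing; vehicle-treated controls included. Weighed and observed daily over 3 days for skin, physical aspect, activity and faeces; survival recorded at day 3.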

Mus musculus [9] = experiment: Toxicity in CD1 mouse assessed as increase in weight respect to day zero at 450 mg/kg, po after 3 days; conditions: in vivo, 72 h
Mus musculus [10] = experiment: Toxicity in CD1 mouse kidney at 450 mg/kg, po after 3 days by histological study; type: organism-based; set-up: dose 450 mg/kg, route oral; conditions: in vivo, 72 h; summary of the method: as §2
Mus musculus [11] = experiment: Toxicity in CD1 mouse assessed as increase in weight respect to day zero at 300 mg/kg, ip after 3 days; type: organism-based; set-up: dose 300 mg/kg, route intraperitoneal; conditions: in vivo, 72 h
Summary of the method: (§5)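 Healthy 2-month-old female CD1 mice (20–22 g, 5–7 per group) received one dose. Oral doses of 450 or 300 mg/kg were given by intragastric syringe; i.p. doses of 300 or 150 mg/kg by injection. Drugs were suspended in saline:Tween 80 (4:1), and a vehicle-only control was included. Mice were weighed and observed daily for 3 days. Weight change is expressed as percent relative to day zero.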

Mus musculus [12] = experiment: Toxicity in CD1 mouse liver at 300 mg/kg, ip after 3 days by histological study; type: organism-based; set-up: dose 300 mg/kg, route intraperitoneal; conditions: in vivo, 72 h; summary of the method: as §2
Mus musculus [13] = experiment: Toxicity in CD1 mouse assessed as glutamic-pyruvate transaminase level at 450 mg/kg, po after 3 days; type: organism-based; set-up: dose 450 mg/kg, route oral; conditions: in vivo, 72 h; summary of the method: as §1
Mus musculus [14] = experiment: Toxicity in CD1 mouse intestine at 450 mg/kg, po after 3 days by histological study; type: organism-based; set-up: dose 450 mg/kg, route oral; conditions: in vivo, 72 h; summary of the method: as §2
Trypanosoma cruzi [15] = experiment: Growth inhibition of Trypanosoma cruzi Tulahuen 2 epimastigote at 5 uM after 5 days; type: functional; conditions: Trypanosoma cruzi, Tulahuen 2, 120 h; read-out: GI
Mus musculus [16] = experiment: Toxicity in CD1 mouse intestine at 300 mg/kg, ip after 3 days by histological study; type: organism-based; set-up: dose 300 mg/kg, route intraperitoneal; conditions: in vivo, 72 h; summary of the method: as §2
Mus musculus [17] = experiment: Toxicity in CD1 mouse assessed as survival at 450 mg/kg, po after 3 days; type: organism-based; set-up: dose 450 mg/kg, route oral; conditions: in vivo, 72 h; summary of the method: as §4
Mus musculus [18] = experiment: Toxicity in CD1 mouse brain at 450 mg/kg, po after 3 days by histological study; type: organism-based; set-up: dose 450 mg/kg, route oral; conditions: in vivo, 72 h; summary of the method: as §2
Mus musculus [19] = experiment: Toxicity in CD1 mouse assessed as haemoglobin level at 450 mg/kg, po after 3 days; type: organism-based; set-up: dose 450 mg/kg, route oral; conditions: in vivo, 72 h; summary of the method: as §1
Trypanosoma cruzi [20] = experiment: Antitrypanosomal activity against Trypanosoma cruzi infected in po dosed CD1 mouse assessed as prevention of amastigote nest in smooth muscle administered daily for 14 days measured on day 45; type: functional, organism-based; conditions: Muscle tissue; summary of the method: as §3
Trypanosoma cruzi [21] = experiment: Antitrypanosomal activity against Trypanosoma cruzi infected in po dosed CD1 mouse assessed as prevention of inflammatory infiltrates in heart administered daily for 14 days measured on day 45; type: functional, organism-based; summary of the method: as §3
Mus musculus [22] = experiment: Toxicity in CD1 mouse brain at 300 mg/kg, ip after 3 days by histological study; type: organism-based; set-up: dose 300 mg/kg, route intraperitoneal; conditions: in vivo, 72 h; summary of the method: as §2
Mus musculus [23] = experiment: Toxicity in CD1 mouse lung at 450 mg/kg, po after 3 days by histological study; type: organism-based; set-up: dose 450 mg/kg, route oral; conditions: in vivo, 72 h; summary of the method: as §2
Mus musculus [24] = experiment: Toxicity in CD1 mouse liver at 450 mg/kg, po after 3 days by histological study; type: organism-based; set-up: dose 450 mg/kg, route oral; conditions: in vivo, 72 h; summary of the method: as §2
Mus musculus [25] = experiment: Toxicity in CD1 mouse assessed as leukocyte level at 450 mg/kg, po after 3 days; type: organism-based; set-up: dose 450 mg/kg, route oral; conditions: in vivo, 72 h; summary of the method: as §1
Mus musculus [26] = experiment: Toxicity in CD1 mouse lung at 300 mg/kg, ip after 3 days by histological study; type: organism-based; set-up: dose 300 mg/kg, route intraperitoneal; conditions: in vivo, 72 h; summary of the method: as §2
Mus musculus [27] = experiment: Toxicity in CD1 mouse assessed as glutamic-oxalacetate transaminase level at 300 mg/kg, ip after 3 days; type: organism-based; set-up: dose 300 mg/kg, route intraperitoneal; conditions: in vivo, 72 h; summary of the method: as §1
Trypanosoma cruzi [28] = experiment: Antitrypanosomal activity against Trypanosoma cruzi infected in po dosed CD1 mouse assessed as prevention of inflammatory infiltrates in smooth muscle administered daily for 14 days measured on day 45; type: functional, organism-based; conditions: Muscle tissue; summary of the method: as §3
Mus musculus [29] = experiment: Toxicity in CD1 mouse kidney at 300 mg/kg, ip after 3 days by histological study; type: organism-based; set-up: dose 300 mg/kg, route intraperitoneal; conditions: in vivo, 72 h; summary of the method: as §2
Mus musculus [30] = experiment: Toxicity in CD1 mouse assessed as decrease in weight respect to day zero at 300 mg/kg, ip after 3 days; type: organism-based; set-up: dose 300 mg/kg, route intraperitoneal; scale not given: the % may be the effect or the level left; conditions: in vivo, 72 h; summary of the method: as §5
Mus musculus [31] = experiment: Toxicity in CD1 mouse assessed as hematocrite level at 300 mg/kg, ip after 3 days; type: organism-based; set-up: dose 300 mg/kg, route intraperitoneal; conditions: in vivo, 72 h; summary of the method: as §1
Mus musculus [32] = experiment: Toxicity in CD1 mouse assessed as hematocrite level at 450 mg/kg, po after 3 days; type: organism-based; set-up: dose 450 mg/kg, route oral; conditions: in vivo, 72 h; summary of the method: as §1

CCCCCCNC(=O)N/N=C/C=C/c1ccc([N+](=O)[O-])o1
Activity (Mus musculus [1]): 76.2 IU/L
Activity (Mus musculus [2]): Non-toxic
Activity (Trypanosoma cruzi [3]): Active
Activity (Mus musculus [4]): 31700 µL⁻¹
Activity (Mus musculus [5]): 12.8 g/dL
Activity (Mus musculus [6]): 94.1 IU/L
Activity (Mus musculus [7]): Non-toxic
Activity (Mus musculus [8]): Non-toxic
Activity (Mus musculus [9]): 21%
Activity (Mus musculus [10]): Non-toxic
Activity (Mus musculus [11]): 8%
Activity (Mus musculus [12]): Toxic
Activity (Mus musculus [13]): 29.4 IU/L
Activity (Mus musculus [14]): Non-toxic
inhibition of growth at 5 µM (Trypanosoma cruzi [15]): 82%
Activity (Mus musculus [16]): Non-toxic
Activity (Mus musculus [17]): Non-toxic
Activity (Mus musculus [18]): Non-toxic
Activity (Mus musculus [19]): 16.3 g/dL
Activity (Trypanosoma cruzi [20]): Active
Activity (Trypanosoma cruzi [21]): Active
Activity (Mus musculus [22]): Non-toxic
Activity (Mus musculus [23]): Non-toxic
Activity (Mus musculus [24]): Toxic
Activity (Mus musculus [25]): 32400 µL⁻¹
Activity (Mus musculus [26]): Non-toxic
Activity (Mus musculus [27]): 109 IU/L
Activity (Trypanosoma cruzi [28]): Active
Activity (Mus musculus [29]): Toxic

CCCCCCOC(=O)N/N=C/c1ccc([N+](=O)[O-])o1
Activity (Mus musculus [30]): 0%
Activity (Mus musculus [1]): 32 IU/L
Activity (Mus musculus [2]): Non-toxic
Activity (Mus musculus [4]): 4900 µL⁻¹
Activity (Mus musculus [5]): 12.3 g/dL
Activity (Mus musculus [6]): 192 IU/L
Activity (Mus musculus [31]): 38.7%
Activity (Mus musculus [7]): Non-toxic
Activity (Mus musculus [9]): 3%
Activity (Mus musculus [10]): Non-toxic
Activity (Mus musculus [12]): Toxic
Activity (Mus musculus [13]): 34 IU/L
Activity (Mus musculus [14]): Non-toxic
inhibition of growth at 5 µM (Trypanosoma cruzi [15]): 93%
Activity (Mus musculus [16]): Non-toxic
Activity (Mus musculus [17]): Non-toxic
Activity (Mus musculus [18]): Non-toxic
Activity (Mus musculus [19]): 10.6 g/dL
Activity (Mus musculus [22]): Non-toxic
Activity (Mus musculus [23]): Non-toxic
Activity (Mus musculus [24]): Toxic
Activity (Mus musculus [25]): 2700 µL⁻¹
Activity (Mus musculus [26]): Non-toxic
Activity (Mus musculus [27]): 140 IU/L
Activity (Mus musculus [29]): Non-toxic
Activity (Mus musculus [32]): 34.4%
